Screening data as filed in PubChem.
Sampled rows, rich in hits. Any-hit rate of the full collection: about 3.7%.
KCNQ1 act: human KCNQ1 channel potentiation or activation; P51787; CHO-K1 KCNQ1, thallium flux FluxOR fluorescence; stronger effect = higher value; B-score at 10 µM; 310,000 tested, 0.35% active; AID 2648;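 active = fluorescence ratio B-score, a plate-corrected score, at least three library SD, with initial intensity B-score within 5 SD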
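Material: CHO-K1 cells stably expressing KCNQ1. Medium: assay buffer for compound exposure, DMSO matched across wells. Reagent: K+/Tl+ depolarizing stimulus. Compound dosing: single-concentration screen. Times: 37 °C overnight plating, 90-min dark dye load, 20-min compound pretreatment. Technique: FluxOR Tl+ flux fluorescence.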
Kir21 inh: blocks the mouse Kir2.1 inward-rectifier potassium channel. P35561. HEK293-Kir2.1, FluxOR thallium flux fluorescence; stronger effect = lower value. B-score at 10 µM. 310,000 tested, 0.85% active. AID 1672;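 active = fluorescence ratio B-score at or below minus 3 SD of library scores, with starting-brightness B-score within 2 SD, cut at about -4.2 in these data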;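 note: channel flux triggered by added potassium and thallium sulfate stimulus; B-score of peak minus minimum fluorescence over baseline after thallium stimulus; more negative B-score means stronger Kir2.1 block with less thallium influx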
hERG protect: hERG (human) protection from proarrhythmic block | CHO-hERG, FluxOR thallium flux, dofetilide IC70 present | AID 1511 | Q12809 | 310,000 tested, 0.51% active | activation (rescue from dofetilide block), less the hit threshold, % at 10 µM;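 active = activation above the mean of controls blocked by dofetilide plus 5 SD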;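 note: thallium influx through hERG after potassium depolarization seen as dye fluorescence rise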
KCNK9 block: human KCNK9 channel inhibition | Q9NPC2 | HEK293 KCNK9, FluxOR thallium flux fluorescence; stronger effect = lower value | B-score at 10 µM | 310,000 tested, 1.2% active | AID 488922;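 active = ratio B-score over 3 SD below the library mean, with starting fluorescence within 5 SD of its mean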;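 note: negative B-score means less thallium flux so channel inhibition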
Target sequence (Q9NPC2 whole entry, looked up): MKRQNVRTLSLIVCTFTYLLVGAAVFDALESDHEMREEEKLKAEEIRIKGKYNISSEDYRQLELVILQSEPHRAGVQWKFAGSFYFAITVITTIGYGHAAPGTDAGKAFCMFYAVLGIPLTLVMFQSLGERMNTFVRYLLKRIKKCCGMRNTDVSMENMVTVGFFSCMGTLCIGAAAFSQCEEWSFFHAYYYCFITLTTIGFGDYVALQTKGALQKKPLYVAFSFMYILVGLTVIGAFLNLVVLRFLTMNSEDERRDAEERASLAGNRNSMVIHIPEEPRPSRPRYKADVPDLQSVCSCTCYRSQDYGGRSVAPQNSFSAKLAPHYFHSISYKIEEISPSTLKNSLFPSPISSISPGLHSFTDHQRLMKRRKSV
KCNQ1 block: inhibitors of human KCNQ1 potassium channel; CHO-K1 KCNQ1, FluxOR thallium flux fluorescence; stronger effect = higher value; 310,000 tested, 1.3% active; B-score at 10 µM; P51787; AID 2642;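 active = compounds whose thallium flux B-score, printed positive for inhibition, exceeds three library SD while starting fluorescence stays within three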;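 note: channel opened by potassium depolarization with thallium stimulus after 20 min compound exposure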
KCNK3 block: human KCNK3 channel inhibition, primary screen; B-score at 10 µM; 340,000 tested, 0.84% active; O14649; AID 602410; CHO-KCNK3 thallium flux, FluxOR fluorescence; stronger effect = lower value;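 active = B-score under library mean minus 4 SD, starting fluorescence ratio at most library mean plus 5 SD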;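 note: more negative B-score means stronger inhibition of thallium flux through KCNK3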
Target sequence (O14649 whole entry, looked up): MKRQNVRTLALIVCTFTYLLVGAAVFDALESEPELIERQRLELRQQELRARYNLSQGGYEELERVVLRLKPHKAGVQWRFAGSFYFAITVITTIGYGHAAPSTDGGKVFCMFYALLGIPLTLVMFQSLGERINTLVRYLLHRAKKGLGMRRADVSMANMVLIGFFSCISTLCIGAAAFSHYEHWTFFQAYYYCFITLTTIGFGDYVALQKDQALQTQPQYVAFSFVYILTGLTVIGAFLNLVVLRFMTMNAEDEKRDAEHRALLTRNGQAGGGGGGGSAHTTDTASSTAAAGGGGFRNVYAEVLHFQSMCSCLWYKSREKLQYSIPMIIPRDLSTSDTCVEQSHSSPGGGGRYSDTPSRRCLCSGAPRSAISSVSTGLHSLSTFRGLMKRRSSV
KCNK9 block conf: confirmation of human KCNK9 potassium channel inhibitors. shares compounds with KCNK9 block. HEK293 KCNK9 cells, FluxOR thallium flux fluorescence. inhibition, % at 10 µM. 4,900 tested, 43% active;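 active = thallium signal inhibited by more than 5 SD of the compound-free buffer control wells, on both duplicate plates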
Kir21 sel: mouse Kir2.1 off-target activity of KCNK9 modulators; shares compounds with KCNK9 block; Kir2.1 cells, FluxOR thallium flux fluorescence; inhibition, % at 10 µM; 4,900 tested, 4% active;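 active = thallium signal drop more than 5 SD beyond the mean of the no-compound control wells, seen in both duplicate plates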;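 note: signal is fluorescence rise after thallium addition divided by baseline fluorescence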
HEK293 Tl ctr: second check of KCNK9 modulator effects in non-induced HEK293 cells | shares compounds with KCNK9 block | FluxOR thallium flux | inhibition, % at 10 µM | 4,900 tested, 40% active | AID 492997;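 active = thallium signal drop beyond 5 SD of the untreated control mean, on both duplicate plates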
Large screens that a line does not name were inactive (follow-up assays come after a bar, where shown).

COc1cccc(-c2cccc(NC(=O)C3CCN(Cc4cccc(C)n4)CC3)c2)c1	none
Cc1cc(C)cc(SCc2noc(C(=O)NCC3CC3)c2C(=O)NCC2CC2)c1	none (no result: KCNK3 block) | KCNK9 block conf inactive | Kir21 sel inactive | HEK293 Tl ctr inactive
CCOC(=O)Cc1cnc(NC(=O)CSc2nc(C)cc(C)n2)s1	none | KCNK9 block conf inactive | Kir21 sel inactive | HEK293 Tl ctr inactive
COc1ccc(-c2nc(-c3ccc4c(c3)OCO4)[nH]c2-c2ccc(OC)cc2)cc1	KCNK9 block -9.18 | KCNK9 block conf 65.0% | Kir21 sel inactive | HEK293 Tl ctr inactive
COc1cc(NC(=O)C/C(C)=N/NC(=O)C2CCCCC2)c(OC)cc1Cl	none
CC(=O)OCCCN(C)CC/C=C1/c2ccccc2CSc2ccccc21	none | KCNK9 block conf inactive | Kir21 sel inactive | HEK293 Tl ctr inactive
Cc1nc(Nc2ccc(Cl)cc2Cl)sc1C(=O)Nc1ccccc1	none | KCNK9 block conf inactive | Kir21 sel inactive | HEK293 Tl ctr inactive
Cc1ccc(S(=O)(=O)N2CCC(=O)N(CCOCc3cccc(C)c3)CC2)cc1	none | KCNK9 block conf inactive | Kir21 sel inactive | HEK293 Tl ctr inactive
Cc1cccc(NC(=O)C23CCC(C)(C2Br)C3(C)C)c1 (stereo unspecified)	none | KCNK9 block conf inactive | Kir21 sel inactive | HEK293 Tl ctr inactive
CC(NC(=O)NC1CCCCC1)C(c1cccs1)N1CCN(Cc2ccccc2)CC1 (stereo unspecified)	none
OCC1(Cc2ccccc2C(F)(F)F)CCN(Cc2ccccc2)CC1	none | KCNK9 block conf inactive | Kir21 sel inactive | HEK293 Tl ctr inactive
Cc1ccc(-n2nnnc2SCC(=O)NCC2(N3CCOCC3)CCCCC2)c(C)c1	none (no result: KCNQ1 act, Kir21 inh, hERG protect, KCNK9 block, KCNQ1 block)
Cc1noc(C)c1C(=O)Nc1nnc(CC(C)C)s1	none
CCOc1ccc(NC(=O)Nc2cccc(C(=O)O)c2)cc1	none
CN(C)C(CNc1ncnc2sc3c(c12)CCCC3)c1ccco1 (stereo unspecified)	none | KCNK9 block conf inactive | Kir21 sel inactive | HEK293 Tl ctr inactive
COCCCNC(=O)CCc1c(C)c2cc3c(C)coc3cc2oc1=O	none
CN(Cc1ccccc1)C(=S)NC(=O)c1ccc(-c2ccccc2)cc1	none
CCCCn1c(N)c(N(CCOC)C(=O)COC(=O)CNC(=O)c2ccc(Cl)c(Cl)c2)c(=O)[nH]c1=O	none (no result: KCNQ1 act, Kir21 inh, hERG protect, KCNK9 block, KCNQ1 block)
C=CCOC(=O)CCCCCCCC	none (no result: KCNQ1 act, Kir21 inh, hERG protect, KCNK9 block, KCNQ1 block)
CC1SCC(NC(=O)c2ccc(Cl)cc2)CS1 (stereo unspecified)	KCNK9 block -14.1 | KCNK9 block conf inactive | Kir21 sel inactive | HEK293 Tl ctr 24.0%
CN1C(=O)/C(=C/c2ccccc2F)Sc2ccc(C(=O)N3CCCC3)cc21	none
Cc1ccc(NC(=O)Cn2ccc(=O)[nH]c2=O)cc1	none
COc1cc(CNc2ncnc3c2[nH]c2ccc(C)cc23)cc(OC)c1	none
O=C(c1cccs1)c1no[n+]([O-])c1C(=O)c1cccs1	KCNK9 block -11, KCNQ1 block 9 | KCNK9 block conf 44% | Kir21 sel 36% | HEK293 Tl ctr 52%
O=C(COC(=O)C1CCN(c2ccc(C(F)(F)F)cn2)CC1)c1ccccc1	none | KCNK9 block conf inactive | Kir21 sel inactive | HEK293 Tl ctr inactive
Cc1c(Cl)cnc(NC(=O)CSc2nncs2)c1Cl	none
COC(=O)c1cccc(Nc2nc(-c3cccnc3)nc3ccccc23)c1	none
COc1ccc(CC(=O)OCC(=O)Nc2cc(Cl)ccc2C)cc1	none (no result: KCNQ1 act, Kir21 inh, hERG protect, KCNK9 block, KCNQ1 block)
COc1ccc(S(=O)(=O)n2cccc2)c(OC)c1	none
C=CCNC(=O)N1CCc2[nH]c3ccc(F)cc3c2C1	none
CCCN(C(=O)CSc1cc(-c2ccccc2)c2ccc(OC)cc2n1)C1CCS(=O)(=O)C1 (stereo unspecified)	KCNK9 block -8.4 | KCNK9 block conf 48% | Kir21 sel inactive | HEK293 Tl ctr 28%
COC(=O)NC(=S)Nc1ccc(Oc2ccc(Cl)cc2)c(Cl)c1	none
Cc1cc(Oc2nc3c(C)cccn3c(=O)c2/C=C(\C#N)S(=O)(=O)c2ccc(Cl)cc2)ccc1Cl	none
C=CCNc1nc(-c2c(C)nc3sccn23)cs1	none
COc1ccc(/C=N/NS(=O)(=O)c2ccc(F)cc2)cc1CN1CCSCC1	none
COc1ccc(/C=N/NC(=O)c2cccc(C(=O)N/N=C/c3ccc(OC)c(OC)c3)n2)cc1OC	none
C[C@H](NC(=O)c1nc[nH]c1C(=O)N[C@H](C)c1ccccc1)C(=O)OC(C)(C)C	none
Cc1cccc(NC(=O)c2ccc(Cl)c(S(=O)(=O)N3CCCCC3)c2)n1	none | KCNK9 block conf inactive | Kir21 sel inactive | HEK293 Tl ctr 24%
COC(=O)c1ccc(S(=O)(=O)N2CCN(C(c3ccccc3)c3ccccc3)CC2)n1C	none | KCNK9 block conf inactive | Kir21 sel inactive | HEK293 Tl ctr inactive
CCN(c1ccccc1)S(=O)(=O)c1ccc(Oc2ccc(C(C)=O)cc2OC)nc1	none (no result: KCNQ1 act, Kir21 inh, hERG protect, KCNK9 block, KCNQ1 block)
CC1(C)C2CCC1(CS(=O)(=O)N1CCC(C(=O)O)CC1)C(=O)C2 (stereo unspecified)	none
COc1ccc2c(C)c(C(=O)N3CCN(Cc4ccccc4)CC3)oc2c1	none | KCNK9 block conf inactive | Kir21 sel inactive | HEK293 Tl ctr inactive
CN(CC(=O)NCCc1ccc(S(N)(=O)=O)cc1)S(=O)(=O)/C=C/c1ccccc1	none
CCN(C(=O)CSc1nc2cc(C(=O)O)ccc2c(=O)n1-c1ccccc1F)C1CCS(=O)(=O)C1 (stereo unspecified)	none (no result: KCNQ1 act, Kir21 inh, hERG protect, KCNK9 block, KCNQ1 block)
CCn1c2ccccc2c2cc(NC(=O)c3cccc(OC)c3)ccc21	KCNK9 block -12 | KCNK9 block conf 43% | Kir21 sel inactive | HEK293 Tl ctr 36%
Cc1ccc(SCc2c(C#N)c3ccccc3n2C)cc1	Kir21 inh -6.6, KCNK9 block -12, KCNK3 block -9.9 | KCNK9 block conf 57% | Kir21 sel inactive | HEK293 Tl ctr 46%
CC1Cn2c(nc3sc4c(c3c2=O)CC(C)(C)OC4)N1CCO (stereo unspecified)	none
COc1cc(OC)cc(C(=O)N[C@H](C(=O)N2CCc3ccccc32)C(C)C)c1	KCNK9 block -11 | KCNK9 block conf 71% | Kir21 sel inactive | HEK293 Tl ctr 31%
Cc1cccc(C)c1OCC(O)CNS(=O)(=O)c1ccccc1C(=O)N1CCCCC1 (stereo unspecified)	none
